# From ChEMBL document CHEMBL3853307, “Anti-inflammatory Effect of Methyl Gallate on Experimental Arthritis: Inhibition of Neutrophil Recruitment, Production of Inflammatory Mediators, and Activation of Macrophages” (J Nat Prod, 2016)
# Activity calls are given as the source filed them. The rule behind the calls is not given here.
# Columns and labels:
# [1] = tested on: J774.A1; test: Antiinflammatory activity in mouse J774A.1 cells assessed as inhibition of zymosan and IFNgamma-induced COX2 expression at 1 uM preincubated for 1 hr followed by zymosan and IFNgamma addition measured after 24 hrs by Western blot analysis; type: functional, cell-based
# Outline: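 J774A.1 cells in six-well plates pretreated 1 h (0.1−10 μM) before zymosan (10 μg per 10^5 cells) and/or IFN-γ (25 U/mL) for 24 h. Lysates (Tris/NaCl/MgCl2/0.5% NP40 with protease inhibitors); 30 μg protein run on 7.5% SDS-PAGE, transferred to PVDF, probed for COX-2, iNOS and α-tubulin.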
# [2] = tested on: J774.A1; test: Antiinflammatory activity in mouse J774A.1 cells assessed as inhibition of zymosan and IFNgamma-induced nitric oxide production at 1 uM preincubated for 1 hr followed by zymosan and IFNgamma addition measured after 24 hrs by colorimetric Griess test; type: functional, cell-based
# Outline: (§1)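 J774A.1 macrophages (1 × 10^5/well, RPMI/10% FBS) adhered 24 h, preincubated 1 h with compound (0.1−10 μM) or dexamethasone (1 μM), then stimulated with zymosan (10 μg per 10^5 cells) and/or IFN-γ (25 U/mL) for 24 h. Supernatant IL-6 by sandwich ELISA; nitrite by Griess reaction at 540 nm. Quadruplicate wells, two experiments.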
# [3] = tested on: Mus musculus; test: Antiinflammatory activity in C57BL/6 mouse assessed as inhibition of zymosan-induced mononuclear cells migration in articular cavity at 10 mg/kg, ip administered 1 hr prior to zymosan challenge measured at 6 to 24 hrs; type: functional, organism-based
# Outline: (§2)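 Male C57BL/6 mice, fasted overnight, dosed orally (vehicle saline/water, 200 μL) or i.p. 1 h before zymosan (500 μg in 25 μL saline, i.a., left knee). Knee swelling measured as change in transverse diameter from basal by digital caliper (mm). Synovial washes (PBS/EDTA) counted on a particle counter; differentials from May-Grünwald-Giemsa cytospins, cells ×10^5/cavity. Sampled at 6 and/or 24 h; seven mice/group.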
# [4] = tested on: J774.A1; test: Antiinflammatory activity in mouse J774A.1 cells assessed as inhibition of zymosan and IFNgamma-induced IL6 production in cell-free supernatant at 1 uM preincubated for 1 hr followed by zymosan and IFNgamma addition measured after 24 hrs by sandwich ELISA; type: functional, cell-based; outline: as §1
# [5] = tested on: Neutrophil; test: Antiinflammatory activity in C57BL/6 mouse neutrophils assessed as inhibition of CXCL1/KC-induced neutrophil chemotaxis at 50 nM preincubated for 1 hr followed by CXCL1/KC-induction measured after 1 hr by Wright-Giemsa staining-based light microscopic method; type: functional, cell-based
# Outline: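 Bone marrow neutrophils from C57BL/6 femurs, purified on a 65%/72% Percoll gradient (~85−90% purity). 10^5 cells preincubated 1 h with compound or medium, then placed in a 48-well Boyden chamber over CXCL-1/KC (250 nM) across a 5 μm polycarbonate filter, 60 min at 37 °C, 5% CO2. Filter Wright-Giemsa stained; migrated cells counted in 15 fields; quadruplicate wells.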
# [6] = tested on: Mus musculus; test: Antiinflammatory activity in C57BL/6 mouse assessed as inhibition of zymosan-induced CXCL1/KC production in cell-free supernatant of knee joint synovial washes at 10 mg/kg, ip administered 1 hr prior to zymosan challenge measured at 6 to 24 hrs by sandwich ELISA method; type: functional, organism-based
# Outline: (§3)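 Male C57BL/6 mice (18−22 g), fasted overnight, dosed orally (in filtered water, 200 μL) or i.p. 1 h before i.a. zymosan (500 μg in 25 μL saline) into left knee; contralateral knee got vehicle. Synovial cavity washed twice with 150 μL PBS/10 mM EDTA at 6 and 24 h; washes spun 400g 10 min, 4 °C. Cytokines measured by sandwich ELISA, LTB4/PGE2 by EIA (pg/mL); six mice/group, two experiments.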
# [7] = tested on: Mus musculus; test: Antiinflammatory activity in C57BL/6 mouse assessed as inhibition of zymosan-induced bleeding in synovial tissue at 10 mg/kg, ip administered 1 hr prior to zymosan challenge measured at 6 to 24 hrs by hematoxylin and eosin staining-based optical microscopy; type: functional, organism-based
# Outline: (§4)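 Mice dosed orally or i.p. 1 h before i.a. zymosan (500 μg/cavity) or saline. Whole knees taken at 6 and 24 h from six mice, fixed in 10% formalin 48 h, decalcified in 10% EDTA/PBS 1−2 weeks, paraffin-embedded. 5 μm sections H&E-stained and examined by light microscopy. Parameter scores summed into an arthritis index; means ± SEM, two experiments.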
# [8] = tested on: Mus musculus; test: Antiinflammatory activity in C57BL/6 mouse assessed as inhibition of zymosan-induced synovial hyperplasia at 10 mg/kg, ip administered 1 hr prior to zymosan challenge measured at 6 to 24 hrs by hematoxylin and eosin staining-based optical microscopy; type: functional, organism-based; outline: as §4
# [9] = tested on: Mus musculus; test: Antiinflammatory activity in C57BL/6 mouse assessed as inhibition of zymosan-induced arthritis score at 10 mg/kg, ip administered 1 hr prior to zymosan challenge measured at 6 to 24 hrs by hematoxylin and eosin staining-based optical microscopy; type: functional, organism-based; outline: as §4
# [10] = tested on: Mus musculus; test: Antiinflammatory activity in C57BL/6 mouse assessed as inhibition of zymosan-induced total leukocyte accumulation in articular cavity at 10 mg/kg, ip administered 1 hr prior to zymosan challenge measured at 6 to 24 hrs; type: functional, organism-based; outline: as §2
# [11] = tested on: Mus musculus; test: Antiinflammatory activity in C57BL/6 mouse assessed as inhibition of zymosan-induced IL6 production in cell-free supernatant of knee joint synovial washes at 10 mg/kg, ip administered 1 hr prior to zymosan challenge measured at 6 to 24 hrs by sandwich ELISA method; type: functional, organism-based; outline: as §3
# [12] = tested on: Mus musculus; test: Antiinflammatory activity in C57BL/6 mouse assessed as inhibition of zymosan-induced infiltration of inflammatory cells into synovial tissue at 10 mg/kg, ip administered 1 hr prior to zymosan challenge measured at 6 to 24 hrs by hematoxylin and eosin staining-based optical microscopy; type: functional, organism-based; outline: as §4
# [13] = tested on: Mus musculus; test: Antiinflammatory activity in C57BL/6 mouse assessed as inhibition of zymosan-induced PGE2 production in cell-free supernatant of knee joint synovial washes at 10 mg/kg, ip administered 1 hr prior to zymosan challenge measured at 6 to 24 hrs by immunosorbent assay; type: functional, organism-based; outline: as §3
# [14] = tested on: Mus musculus; test: Antiinflammatory activity in C57BL/6 mouse assessed as inhibition of zymosan-induced knee joint edema formation at 10 mg/kg, ip administered 1 hr prior to zymosan challenge measured at 6 hrs relative to control; type: functional; conditions: C57BL/6, Knee joint; outline: as §2
# [15] = tested on: Mus musculus; test: Antiinflammatory activity in C57BL/6 mouse assessed as inhibition of zymosan-induced neutrophil migration in articular cavity at 10 mg/kg, ip administered 1 hr prior to zymosan challenge measured at 6 to 24 hrs; type: functional, organism-based; outline: as §2
# [16] = tested on: Mus musculus; test: Antiinflammatory activity in C57BL/6 mouse assessed as inhibition of zymosan-induced IL-1beta production in cell-free supernatant of knee joint synovial washes at 10 mg/kg, ip administered 1 hr prior to zymosan challenge measured at 6 to 24 hrs by sandwich ELISA method; type: functional, organism-based; outline: as §3
# [17] = tested on: Mus musculus; test: Antiinflammatory activity in C57BL/6 mouse assessed as inhibition of zymosan-induced knee joint edema formation at 10 mg/kg, ip administered 1 hr prior to zymosan challenge measured at 24 hrs relative to control; type: functional; conditions: C57BL/6, Knee joint; outline: as §2
# [18] = tested on: Mus musculus; test: Antiinflammatory activity in C57BL/6 mouse assessed as inhibition of zymosan-induced LTB4 production in cell-free supernatant of knee joint synovial washes at 10 mg/kg, ip administered 1 hr prior to zymosan challenge measured at 6 to 24 hrs by immunosorbent assay; type: functional, organism-based; outline: as §3
# [19] = tested on: Mus musculus; test: Antiinflammatory activity in C57BL/6 mouse assessed as inhibition of zymosan-induced TNFalpha production in cell-free supernatant of knee joint synovial washes at 10 mg/kg, ip administered 1 hr prior to zymosan challenge measured at 6 to 24 hrs by sandwich ELISA method; type: functional, organism-based; outline: as §3
compound,measurement,setting,value
C[C@@H]1C[C@H]2[C@@H]3CCC4=CC(=O)C=C[C@]4(C)[C@@]3(F)[C@@H](O)C[C@]2(C)[C@@]1(O)C(=O)CO [DEXAMETHASONE],inhibition,[1],Active
same,inhibition,[2],Active
same,inhibition,[3],Active
same,inhibition,[4],Active
same,inhibition,[5],Active
same,inhibition,[6],Active
same,inhibition,[7],Active
same,inhibition,[8],Active
same,inhibition,[9],Active
same,inhibition,[10],Active
same,inhibition,[11],Active
same,inhibition,[12],Active
same,inhibition,[13],Active
same,inhibition in vivo at 10 mg/kg,[14],42%
same,inhibition,[15],Active
same,inhibition,[16],Active
same,inhibition in vivo at 10 mg/kg,[17],48%
same,inhibition,[18],Active
same,inhibition,[19],Active
